Measurements published in ChEMBL document CHEMBL1150161, “New taxane diterpenoids from the leaves and twigs of Taxus sumatrana” (J Nat Prod, 2002).
Converted amounts (≈) assume the structure as drawn.

Assays:
KB = assay: Cytotoxicity against human KB cells after 72 hrs by methylene blue assay; format: functional, cell-based
Method in brief: (§1)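 Cells kept in RPMI-1640 at 37 °C under 5% CO2, seeded at 2880 cells/well and left 3 h before sample or standard drug was added. Samples prepared at 1, 10, 40 and 100 µg/mL (stock, not final). Incubated 37 °C for 3 days. Cells then fixed in 10% formaldehyde/0.9% saline, stained with methylene blue in borate buffer, and eluted with EtOH–0.1 M HCl (1:1). Read at A650. IC50 is the concentration giving 50% absorbance reduction versus untreated cells.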

[1] = Cytotoxicity against human HEPA 59T/VGH cells after 72 hrs by methylene blue assay; format: functional, cell-based; method in brief: as §1

Compound | IC50 (KB) | IC50 [1]
CC(=O)O[C@H]1C(=O)[C@@]2(C)[C@H]([C@H](OC(=O)c3ccccc3)[C@]3(O)C[C@H](OC(=O)[C@H](O)[C@@H](NC(=O)c4ccccc4)c4ccccc4)C(C)=C1C3(C)C)[C@]1(OC(C)=O)CO[C@@H]1C[C@@H]2O [PACLITAXEL] | 0.001 µg/mL (≈ 0.00117 µM) | 0.001 µg/mL (≈ 0.00117 µM)
CC(=O)O[C@H]1C2[C@@](C)([C@@H](O)C[C@H]3OC[C@@]23OC(C)=O)[C@@H](O)[C@H](O)C2=C(C)[C@@H](O)C[C@]21C(C)(C)O (some centres not stated) [TAXUMAIROL Q] | 16.2 µg/mL (≈ 33.5 µM) | 14.5 µg/mL (≈ 30 µM)
CC(=O)O[C@H]1C[C@@]23C(=C1C)[C@@](O)(C(=O)OC2(C)C)[C@]1(C)[C@@H](OC(C)=O)C[C@H]2OC[C@@]2(OC(C)=O)[C@H]1[C@@H]3OC(=O)c1ccccc1 | 8.96 µg/mL (≈ 14.3 µM) | 3.09 µg/mL (≈ 4.93 µM)
CC(=O)O[C@H]1C[C@@]23C(=C1C)[C@@](O)(C(=O)OC2(C)C)[C@@]1(C)[C@H]([C@@H]3OC(=O)c2ccccc2)[C@]2(OC(C)=O)CO[C@@H]2C[C@@H]1O | 2.91 µg/mL (≈ 4.98 µM) | 13.9 µg/mL (≈ 23.8 µM)
CC(=O)O[C@@]12CO[C@@H]1C[C@H](O)[C@]1(C)[C@@H]2[C@H](OC(=O)c2ccccc2)[C@]23C[C@H](O)C(C)=C2[C@@]1(O)C(=O)OC3(C)C [WALLIFOLIOL] | 0.56 µg/mL (≈ 1.03 µM) | 0.1 µg/mL (≈ 0.184 µM)
CC(=O)O[C@H]1C[C@@]2(O)[C@H]3OC[C@]4(O)[C@@H](OC(C)=O)C[C@H](OC(=O)c5ccccc5)[C@](C)([C@H]34)[C@@H](OC(=O)c3ccccc3)[C@H](OC(C)=O)C(=C1C)C2(C)C | 12.8 µg/mL (≈ 17.4 µM) | 7.02 µg/mL (≈ 9.55 µM)
CC(=O)O[C@H]1C[C@]2(C(C)(C)O)C(=C1C)[C@@H](OC(C)=O)[C@H](OC(C)=O)[C@@]1(C)[C@@H](OC(C)=O)C[C@H]3OC[C@@]3(OC(C)=O)[C@H]1[C@@H]2OC(C)=O | 4.92 µg/mL (≈ 7.54 µM) | 6.02 µg/mL (≈ 9.22 µM)
C=C1[C@@H](O)C[C@H](OC(C)=O)[C@]2(C)[C@@H](OC(C)=O)[C@H](OC(C)=O)C3=C(C)C(=O)C[C@@H]([C@@H](OC(C)=O)[C@H]12)C3(C)C [TAXUSPINE F] | 16.9 µg/mL (≈ 31.6 µM) | 3.31 µg/mL (≈ 6.19 µM)
CC(=O)O[C@H]1C[C@H]2OC[C@@]2(OC(C)=O)[C@H]2[C@H](OC(C)=O)[C@]3(C(C)(C)O)C[C@H](OC(=O)c4ccccc4)C(C)=C3[C@@H](OC(=O)c3ccccc3)[C@H](OC(C)=O)[C@]12C | 9.69 µg/mL (≈ 12.5 µM) | > 20 µg/mL
CO[C@@]12[C@H](COC(N)=O)C3=C(C(=O)C(C)=C(N)C3=O)N1C[C@@H]1N[C@@H]12 [MITOMYCIN] | 0.01 µg/mL (≈ 0.0299 µM) | 0.01 µg/mL (≈ 0.0299 µM)
CC(=O)O[C@@]12CO[C@@H]1C[C@H](OC(=O)c1ccccc1)[C@]1(C)[C@@H]2[C@H](OC(=O)c2ccccc2)[C@]23C[C@H](OC(=O)c4ccccc4)C(C)=C2[C@@]1(O)C(=O)OC3(C)C | 15.4 µg/mL (≈ 20.6 µM) | 4.83 µg/mL (≈ 6.43 µM)
